Only some compounds are listed: those with a hit (about 0.59% of all), similar ones and a draw of the others.
zfTRPN1 agonist: zebrafish TRPN1 (NompC) channel agonism | activation, % at 3 µM | HEK293 zebrafish TRPN1-YFP, Fluo-8 calcium fluorescence; 100% = response to 87 µM carbachol | 0.18% of 220,000 active;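 active = activation above its plate's cutoff, the mean activation of test wells on that plate plus 3 SD, cut at about 19% in these data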;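 note: 0% = DMSO alone and 100% = 87 µM carbachol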
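Material: zebrafish TRPN1-YFP in HEK293 cells; Doses: single test compound dose, 3 µM nominal, 0.3% DMSO; Timing: dye loading 1 h at 37 °C, then 30 min room temperature; Technique: intracellular calcium fluorescence with Fluo-8; Benchmarks: high carbachol 87 µM, low DMSO alone.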
TRPML3 agonist: activates the human TRPML3 channel | Q8TDD5 | HEK293 TRPML3-YFP, Fluo-8 calcium fluorescence; 100% = the carbachol control signal | activation, % at 3 µM | 0.29% of 220,000 active;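 active = activation above its plate's cutoff, the mean activation of the plate's test wells plus 3 SD, cut at about 12% in these data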;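 note: 0% = DMSO only wells and 100% = carbachol wells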
Target sequence (Q8TDD5 whole entry, looked up): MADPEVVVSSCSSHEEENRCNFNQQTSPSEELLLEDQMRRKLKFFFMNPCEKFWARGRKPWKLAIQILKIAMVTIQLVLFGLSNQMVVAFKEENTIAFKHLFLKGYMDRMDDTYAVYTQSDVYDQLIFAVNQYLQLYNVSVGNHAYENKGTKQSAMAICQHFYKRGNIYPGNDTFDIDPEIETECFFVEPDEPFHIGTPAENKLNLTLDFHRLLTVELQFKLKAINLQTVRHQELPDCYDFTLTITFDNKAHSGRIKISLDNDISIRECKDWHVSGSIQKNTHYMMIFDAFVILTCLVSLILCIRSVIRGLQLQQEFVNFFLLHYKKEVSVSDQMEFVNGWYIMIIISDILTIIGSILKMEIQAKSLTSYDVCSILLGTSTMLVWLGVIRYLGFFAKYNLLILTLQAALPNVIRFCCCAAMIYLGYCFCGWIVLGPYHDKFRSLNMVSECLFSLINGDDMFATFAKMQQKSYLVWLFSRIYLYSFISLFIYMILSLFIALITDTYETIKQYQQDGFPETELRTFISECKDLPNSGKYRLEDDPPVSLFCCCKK
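Test system: TRPML3-YFP stable HEK293 cells. Doses: single point at 3 µM. Incubation: dye loading 1 h 37 °C then 30 min ambient, 125 s read. Signal: Fluo-8 calcium dye fluorescence, ex 470-495, em 515-575 nm. Measure: percent activation from peak-to-basal fluorescence ratio, scaled between DMSO and carbachol.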
OXTR potentiator: potentiators of human oxytocin receptor. 0.061% of 320,000 active. activation, % at 3 µM. CHO-OTR cells, Fluo-8 calcium fluorescence, potentiator mode; 0% = oxytocin EC15, 100% = EC100;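 active = activation above that plate's cutoff, the mean activation of tested compounds plus 3 SD, cut at about 6.6% in these data, passing the limit was not always enough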;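 note: 100% uses oxytocin at 75 nM as the full agonist control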
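assay system = CHO-OTR cells, human receptor | schedule = compound 6 min at room temperature before oxytocin, 100 s read | detection = Fluo-8 intracellular calcium fluorescence, ex 470-495, em 515-575 nm | evaluation = normalized max/min fluorescence ratio, % activation | control set = EC15 oxytocin alone as 0%, 75 nM oxytocin (EC100) as 100%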
V1R ag counter: counter-screen for oxytocin receptor agonists: human V1a receptor agonists | CHO-V1R cells, Fluo-8 calcium fluorescence, agonist mode; 0% DMSO, 100% 3 nM vasopressin | activation, % at 3 µM | 0.25% of 320,000 active | AID 2797;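 active = activation above the mean activation of all tested compounds plus 3 SD, per screening run, cut at about 20% in these data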;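 note: signal is peak over basal fluorescence ratio across a 100 second FLIPR read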
OXTR agonist: agonists of human oxytocin receptor | CHO-OTR cells, Fluo-8 calcium fluorescence; normalized: DMSO 0%, oxytocin 100% | activation, % at 3 µM | 0.32% of 320,000 active;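 active = activation above the mean of all tested compounds plus 3 SD, cutoff set per screening run, cut at about 20% in these data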;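 note: peak over basal fluorescence ratio from a 100 s FLIPR kinetic read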
V1aR agonist cf: human V1a receptor agonism, confirmation; 20% of 180 active; activation, % at 3 µM; CHO-V1R cells, Fluo-8 calcium fluorescence, agonist; shares compounds with V1R ag counter; AID 434964;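 active = average activation exceeds primary screen hit cutoff, cut at about 21% in these data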;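 note: peak over basal fluorescence ratio during a 100 s FLIPR read; 0% = DMSO only wells and 100% = 3 nM vasopressin wells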
OXTR counter: OXTR agonism, counter-screen for V1R agonists; shares compounds with V1R ag counter; CHO-OTR cells, Fluo-8 calcium fluorescence, agonist; activation, % at 3 µM; 10% of 180 active; AID 434969;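 active = mean activation over three repeats above the cutoff from the earlier oxytocin receptor agonist screen, cut at about 20% in these data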;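 note: peak over minimum fluorescence ratio within a 100 second FLIPR read; 0% = DMSO only wells and 100% = oxytocin high control wells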
The depositor's hits bear a star; nt = no result given.

SMILES	zfTRPN1 agonist	TRPML3 agonist	OXTR potentiator	V1R ag counter	OXTR agonist	V1aR agonist cf	OXTR counter
COc1cc(C(=O)NNC(=S)NC(=O)c2ccccc2C)cc(OC)c1OC	3	5	-5	29*	9	11	8
COc1ccc(N=C2NC(=O)S/C2=C\c2ccc(N(C)C)cc2)cc1	8	3	-24	21*	18	26*	20*
CC(=O)Nc1cccc(N/C(N)=N/c2nc(C)cc(C)n2)c1	1	1	0	-1	1	nt	nt
CCOC(=O)c1c(NC(=O)CSc2nnnn2-c2ccccc2)sc2c1CC(C)(C)NC2(C)C	nt	nt	-10	3	0	nt	nt
COC(=O)C1=C(C)N(Cc2ccccc2)C(=NCCc2c[nH]c3ccccc23)N[C@H]1c1cccc(C(F)(F)F)c1	nt	nt	-5	20*	16	4	6
COc1cc2c(cc1OC)C(c1ccccc1O)NCC2 (stereo not drawn)	nt	nt	-6	0	1	nt	nt
Cc1ccc(N2C(=O)N(CC(=O)Nc3ccc([N+](=O)[O-])cc3)C(=O)C2C)cc1 (stereo not drawn)	nt	nt	-2	1	0	nt	nt
CCCCn1c(N)c(N(CC(C)C)C(=O)CSc2nnc(C)n2-c2ccc(OC)cc2)c(=O)[nH]c1=O	nt	nt	-5	0	-1	nt	nt
O=C(O)c1ccc(S(=O)(=O)Nc2ccc3c(c2)OCCO3)cc1	nt	nt	1	2	1	nt	nt
CC1(c2ccc(OC(F)F)cc2)NC(=O)N(CC(=O)NC2CCCCC2)C1=O (stereo not drawn)	3	2	-6	6	5	nt	nt
COc1cc(F)ccc1CN1CCC(C(=O)Nc2ccc(Oc3ccccc3)nc2)CC1	nt	nt	-6	9	12	nt	nt
CCC1Sc2ccc(S(=O)(=O)Nc3ccc(OC)cc3)cc2NC1=O (stereo not drawn)	nt	nt	-13	20*	13	5	4
CCOc1cccc(C2C(C(=O)c3ccc(C)o3)=C(O)C(=O)N2c2nccs2)c1 (stereo not drawn)	4	3	-14	39*	2	4	4
Nc1nc(-c2ccccn2)nc(N)c1Cc1ccc(Cl)cc1Cl	3	2	-11	22*	15	7	4
Cc1cccc(C(=O)N(CC(=O)Nc2sc(C)c(C)c2C(N)=O)C2CCCC2)c1	nt	nt	-12	1	5	nt	nt
CCc1ccc(NC(=O)N(CCCN2CCOCC2)C(C)c2cc3cccc(OC)c3o2)cc1 (stereo not drawn)	-1	0	4	22*	-2	0	-1
O=C(CCCN=C1NS(=O)(=O)c2ccccc21)OCC(=O)c1ccc(Br)cc1	nt	nt	-14	26*	14	10	8
O=C(Cn1c(-c2ccccc2)c[n+]2ccsc12)c1ccc(Br)cc1	0	0	2	0	0	nt	nt
O=C(COc1ccc(-c2nnco2)cc1)Nc1ccc(C(F)(F)F)cc1	nt	nt	-10	21*	3	4	1
COc1ccc(S(=O)(=O)NNc2nc(C)cc(C)n2)cc1[N+](=O)[O-]	nt	nt	-7	2	1	nt	nt
O=C(C/C=N\OCc1ccc([N+](=O)[O-])cc1)Nc1ccccc1	-1	0	-7	3	3	nt	nt
COC(=O)C(/C=N/OCc1ccc([N+](=O)[O-])cc1)NC(=O)c1ccccc1 (stereo not drawn)	3	3	-29	25*	14	11	18
CC1(C2CC2)NC(=O)N(CC(=O)Nc2ccc(Cl)c([N+](=O)[O-])c2)C1=O (stereo not drawn)	nt	nt	-3	0	1	nt	nt
COc1cccc(/C=N/Nc2nc(Nc3ccccc3)nc(-n3nc(C)cc3C)n2)c1O	3	1	-21	21*	15	6	1
Cc1ccc(NC(=O)c2ccc(OC(=S)N3CCOCC3)cc2)cc1	0	1	-13	26*	3	0	0
